Activity calls are given as the source filed them. The calls are words filed in the database; no cut-off is given here.
What was measured:
[1] = target: T1, Mitogen-activated protein kinase kinase kinase kinase 2 (Homo sapiens, UniProt Q12851); experiment: Inhibition of MAP4K2 (unknown origin) Lys1 labeling site by KiNativ Profiling analysis
T1 sequence (Q12851 whole entry): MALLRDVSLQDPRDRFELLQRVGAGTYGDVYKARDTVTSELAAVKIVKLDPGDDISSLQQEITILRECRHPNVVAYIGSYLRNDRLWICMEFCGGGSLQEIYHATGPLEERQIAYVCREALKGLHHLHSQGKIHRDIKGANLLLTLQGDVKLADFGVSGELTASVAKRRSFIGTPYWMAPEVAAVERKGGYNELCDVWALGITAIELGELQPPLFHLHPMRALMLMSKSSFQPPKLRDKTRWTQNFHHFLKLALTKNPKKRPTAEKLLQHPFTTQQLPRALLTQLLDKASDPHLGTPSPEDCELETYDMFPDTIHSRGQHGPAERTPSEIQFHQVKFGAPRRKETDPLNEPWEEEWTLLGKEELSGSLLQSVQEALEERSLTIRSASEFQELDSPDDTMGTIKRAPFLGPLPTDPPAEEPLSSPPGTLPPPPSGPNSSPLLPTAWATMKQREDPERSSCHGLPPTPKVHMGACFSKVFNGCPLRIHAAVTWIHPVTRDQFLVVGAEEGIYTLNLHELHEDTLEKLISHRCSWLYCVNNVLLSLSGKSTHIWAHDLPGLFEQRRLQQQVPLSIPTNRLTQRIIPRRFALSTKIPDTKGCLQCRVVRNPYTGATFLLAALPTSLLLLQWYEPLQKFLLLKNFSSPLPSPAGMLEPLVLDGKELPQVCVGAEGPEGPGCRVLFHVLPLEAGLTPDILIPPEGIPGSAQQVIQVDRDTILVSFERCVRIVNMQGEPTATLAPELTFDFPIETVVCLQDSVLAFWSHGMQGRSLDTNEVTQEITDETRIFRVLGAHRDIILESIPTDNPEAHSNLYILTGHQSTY

[2] = target: T2, Mitogen-activated protein kinase kinase kinase 7 (Homo sapiens, UniProt O43318); experiment: Inhibition of TAK1 (unknown origin) Lys2 labeling site by KiNativ Profiling analysis
T2 sequence (O43318 whole entry): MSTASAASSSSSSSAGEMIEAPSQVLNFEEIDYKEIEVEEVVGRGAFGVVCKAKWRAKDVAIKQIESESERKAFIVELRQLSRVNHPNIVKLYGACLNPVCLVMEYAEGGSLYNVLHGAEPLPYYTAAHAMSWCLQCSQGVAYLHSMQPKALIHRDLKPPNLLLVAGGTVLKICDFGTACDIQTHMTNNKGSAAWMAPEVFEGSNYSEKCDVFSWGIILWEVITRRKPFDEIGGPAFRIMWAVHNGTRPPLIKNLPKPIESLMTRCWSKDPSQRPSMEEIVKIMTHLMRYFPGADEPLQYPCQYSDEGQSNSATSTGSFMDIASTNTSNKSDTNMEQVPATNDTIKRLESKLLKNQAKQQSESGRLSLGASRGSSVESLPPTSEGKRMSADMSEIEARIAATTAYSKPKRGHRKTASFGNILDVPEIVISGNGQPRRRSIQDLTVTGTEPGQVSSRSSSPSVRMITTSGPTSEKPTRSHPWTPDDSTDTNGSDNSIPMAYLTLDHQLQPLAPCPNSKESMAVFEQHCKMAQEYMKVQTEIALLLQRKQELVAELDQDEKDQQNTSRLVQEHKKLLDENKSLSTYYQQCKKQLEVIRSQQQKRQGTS

BaF3 [3] = experiment: Antiproliferative activity against parental mouse BaF3 cells assessed reduction in cell viability measured after 48 hrs by Celltiter-glo assay; assay type: functional, cell-based; conditions: BaF3, 48 h
[4] = target: T3, Mitogen-activated protein kinase kinase kinase 20 (Homo sapiens, UniProt Q9NYL2); experiment: Inhibition of ZAK (unknown origin) Lys1 labeling site by KiNativ Profiling analysis
Target sequence in this assay (Q9NYL2 whole entry): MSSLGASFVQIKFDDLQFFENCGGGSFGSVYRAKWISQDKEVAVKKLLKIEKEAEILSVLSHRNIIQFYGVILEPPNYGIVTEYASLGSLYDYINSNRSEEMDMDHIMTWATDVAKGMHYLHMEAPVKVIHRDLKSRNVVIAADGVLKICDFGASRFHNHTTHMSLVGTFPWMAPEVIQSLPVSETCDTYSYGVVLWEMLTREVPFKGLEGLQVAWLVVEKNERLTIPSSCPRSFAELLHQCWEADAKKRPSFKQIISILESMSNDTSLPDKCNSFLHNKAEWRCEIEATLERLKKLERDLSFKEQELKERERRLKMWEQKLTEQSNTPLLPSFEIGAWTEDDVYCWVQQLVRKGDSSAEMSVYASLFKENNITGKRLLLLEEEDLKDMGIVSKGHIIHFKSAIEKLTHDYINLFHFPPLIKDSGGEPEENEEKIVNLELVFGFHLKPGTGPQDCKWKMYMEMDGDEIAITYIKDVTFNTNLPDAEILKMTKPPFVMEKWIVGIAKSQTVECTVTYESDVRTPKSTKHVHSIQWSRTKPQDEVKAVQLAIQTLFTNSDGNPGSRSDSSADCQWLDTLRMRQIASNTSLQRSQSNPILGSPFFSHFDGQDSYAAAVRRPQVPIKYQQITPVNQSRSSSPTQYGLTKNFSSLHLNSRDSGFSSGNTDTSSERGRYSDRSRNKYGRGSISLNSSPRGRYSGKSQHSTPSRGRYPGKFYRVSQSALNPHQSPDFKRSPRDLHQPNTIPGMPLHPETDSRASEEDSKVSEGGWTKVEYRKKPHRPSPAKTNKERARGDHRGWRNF

[5] = target: T4, Tyrosine-protein kinase ABL1 (Homo sapiens, UniProt P00519); experiment: Inhibition of ABL Lys1 labeling site in human Huh-7 cell lysate at 1 uM by KiNativ Profiling analysis relative to control; assay type: subcellular
T4 sequence (P00519 whole entry): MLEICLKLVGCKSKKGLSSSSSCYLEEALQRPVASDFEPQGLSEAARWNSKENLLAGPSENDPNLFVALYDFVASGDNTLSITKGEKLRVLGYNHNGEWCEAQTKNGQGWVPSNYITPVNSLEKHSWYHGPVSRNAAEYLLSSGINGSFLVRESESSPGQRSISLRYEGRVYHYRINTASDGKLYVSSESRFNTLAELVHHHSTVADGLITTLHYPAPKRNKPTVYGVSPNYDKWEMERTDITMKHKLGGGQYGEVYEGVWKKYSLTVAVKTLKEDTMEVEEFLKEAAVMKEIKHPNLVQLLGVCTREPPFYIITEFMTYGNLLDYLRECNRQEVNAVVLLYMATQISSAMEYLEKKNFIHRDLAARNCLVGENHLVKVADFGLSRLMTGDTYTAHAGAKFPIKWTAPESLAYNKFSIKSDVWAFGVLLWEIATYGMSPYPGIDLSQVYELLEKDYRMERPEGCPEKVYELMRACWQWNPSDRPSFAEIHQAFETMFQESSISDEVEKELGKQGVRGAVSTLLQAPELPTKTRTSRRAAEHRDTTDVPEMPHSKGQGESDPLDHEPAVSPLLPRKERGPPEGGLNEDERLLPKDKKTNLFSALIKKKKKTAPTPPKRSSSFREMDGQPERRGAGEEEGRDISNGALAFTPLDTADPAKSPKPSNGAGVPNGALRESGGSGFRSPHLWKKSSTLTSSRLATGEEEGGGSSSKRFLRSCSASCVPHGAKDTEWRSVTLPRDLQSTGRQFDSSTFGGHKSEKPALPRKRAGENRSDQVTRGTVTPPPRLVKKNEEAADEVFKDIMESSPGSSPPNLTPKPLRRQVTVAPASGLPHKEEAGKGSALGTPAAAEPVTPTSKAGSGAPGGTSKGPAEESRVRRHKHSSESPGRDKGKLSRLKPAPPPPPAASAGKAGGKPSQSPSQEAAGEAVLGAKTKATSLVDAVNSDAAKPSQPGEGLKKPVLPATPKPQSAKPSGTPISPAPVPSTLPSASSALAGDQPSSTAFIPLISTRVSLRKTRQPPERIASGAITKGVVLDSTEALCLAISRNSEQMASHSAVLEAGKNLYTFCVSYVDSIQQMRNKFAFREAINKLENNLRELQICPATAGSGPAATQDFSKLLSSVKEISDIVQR

[6] = target: T4, Tyrosine-protein kinase ABL1; experiment: Inhibition of ABL ACT labeling site in human Huh-7 cell lysate at 1 uM by KiNativ Profiling analysis relative to control; assay type: subcellular
[7] = target: T3, Mitogen-activated protein kinase kinase kinase 20; experiment: Inhibition of ZAK Lys1 labeling site in human Huh-7 cell lysate at 1 uM by KiNativ Profiling analysis relative to control; assay type: subcellular
Target sequence in this assay (Q9NYL2 2-800 limits assumed): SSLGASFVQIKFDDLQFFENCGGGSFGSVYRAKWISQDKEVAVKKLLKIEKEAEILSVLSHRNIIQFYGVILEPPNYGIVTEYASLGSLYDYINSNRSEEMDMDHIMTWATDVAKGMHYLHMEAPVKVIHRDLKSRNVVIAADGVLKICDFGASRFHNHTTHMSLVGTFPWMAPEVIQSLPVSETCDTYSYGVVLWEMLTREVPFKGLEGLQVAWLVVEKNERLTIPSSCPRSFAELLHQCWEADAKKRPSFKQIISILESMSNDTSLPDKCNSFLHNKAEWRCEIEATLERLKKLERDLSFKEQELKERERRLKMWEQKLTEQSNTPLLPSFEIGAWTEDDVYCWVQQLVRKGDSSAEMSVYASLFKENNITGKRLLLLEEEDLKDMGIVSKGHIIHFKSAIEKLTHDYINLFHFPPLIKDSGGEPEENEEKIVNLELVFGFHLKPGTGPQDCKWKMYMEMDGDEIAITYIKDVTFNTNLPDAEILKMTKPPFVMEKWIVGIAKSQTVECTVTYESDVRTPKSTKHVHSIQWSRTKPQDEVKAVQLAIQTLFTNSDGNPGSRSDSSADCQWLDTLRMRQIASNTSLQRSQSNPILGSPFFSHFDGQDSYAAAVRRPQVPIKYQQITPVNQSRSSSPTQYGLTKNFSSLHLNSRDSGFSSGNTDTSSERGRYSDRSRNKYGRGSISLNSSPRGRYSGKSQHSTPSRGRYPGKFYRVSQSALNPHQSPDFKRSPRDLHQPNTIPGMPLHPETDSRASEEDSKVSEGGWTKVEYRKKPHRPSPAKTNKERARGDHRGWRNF

BaF3 [8] = experiment: Antiproliferative activity against parental mouse BaF3 cells harbouring Bcr/Abl assessed reduction in cell viability measured after 48 hrs by Celltiter-glo assay; assay type: functional, cell-based; conditions: BaF3, 48 h
How it was run: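 Cells were grown with serial dilutions of compound for 48 h, and viability was read by CellTiter-Glo. IC50 was derived from the dose–response curve. Parental Ba/F3 cells were grown in the presence of interleukin 3. The BCR-ABL line is BCR-ABL-dependent Ba/F3.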

[9] = target: T5, Mitogen-activated protein kinase 14 (Homo sapiens, UniProt Q16539); experiment: Inhibition of p38 alpha (unknown origin) by KiNativ Profiling analysis
T5 sequence (Q16539 whole entry): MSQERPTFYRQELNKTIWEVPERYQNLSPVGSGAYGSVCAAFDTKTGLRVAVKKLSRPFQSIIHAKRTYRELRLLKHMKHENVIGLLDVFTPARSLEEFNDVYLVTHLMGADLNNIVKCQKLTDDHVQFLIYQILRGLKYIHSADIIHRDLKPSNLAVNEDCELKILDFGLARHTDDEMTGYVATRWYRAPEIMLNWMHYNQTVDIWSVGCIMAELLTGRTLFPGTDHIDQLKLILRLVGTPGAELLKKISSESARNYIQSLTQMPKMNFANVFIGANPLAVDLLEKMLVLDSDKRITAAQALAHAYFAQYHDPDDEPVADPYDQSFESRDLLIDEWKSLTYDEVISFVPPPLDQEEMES

[10] = target: T5, Mitogen-activated protein kinase 14; experiment: Inhibition of p38 alpha in human Huh-7 cell lysate at 1 uM by KiNativ Profiling analysis relative to control; assay type: subcellular
L929 = experiment: Inhibition of TNF alpha induced IKKalpha/beta phosphorylation level in mouse L929 cells at 100 nM preincubated for 30 mins followed by TNF alpha stimulation and measured after 5 mins by Western blot analysis; assay type: functional, cell-based
How it was run: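 Mouse L929 cells were pretreated with compound at 100 nM for 30 min, then stimulated with TNFα for 5 min. Lysates were Western blotted for phospho-IKKα/β, with tubulin as loading control.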

[11] = target: T6, Tyrosine-protein kinase CSK (Homo sapiens, UniProt P41240); experiment: Inhibition of CSK (unknown origin) ACT labeling site by KiNativ Profiling analysis
Target sequence in this assay (P41240 whole entry): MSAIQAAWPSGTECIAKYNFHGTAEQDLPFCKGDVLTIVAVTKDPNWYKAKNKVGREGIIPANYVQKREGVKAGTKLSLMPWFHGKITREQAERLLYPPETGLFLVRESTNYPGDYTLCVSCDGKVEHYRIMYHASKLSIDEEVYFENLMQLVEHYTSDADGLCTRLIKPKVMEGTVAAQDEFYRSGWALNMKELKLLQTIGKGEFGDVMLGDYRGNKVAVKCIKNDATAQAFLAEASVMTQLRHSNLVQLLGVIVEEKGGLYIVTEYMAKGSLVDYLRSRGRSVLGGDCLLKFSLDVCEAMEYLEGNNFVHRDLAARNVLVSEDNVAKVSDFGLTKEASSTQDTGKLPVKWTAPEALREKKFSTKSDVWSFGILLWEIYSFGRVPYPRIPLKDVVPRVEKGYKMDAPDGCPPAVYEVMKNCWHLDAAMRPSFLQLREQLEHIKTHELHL

[12] = target: T6, Tyrosine-protein kinase CSK; experiment: Inhibition of CSK ACT labeling site in human Huh-7 cell lysate at 1 uM by KiNativ Profiling analysis relative to control; assay type: subcellular
Target sequence in this assay (P41240 2-450 limits assumed): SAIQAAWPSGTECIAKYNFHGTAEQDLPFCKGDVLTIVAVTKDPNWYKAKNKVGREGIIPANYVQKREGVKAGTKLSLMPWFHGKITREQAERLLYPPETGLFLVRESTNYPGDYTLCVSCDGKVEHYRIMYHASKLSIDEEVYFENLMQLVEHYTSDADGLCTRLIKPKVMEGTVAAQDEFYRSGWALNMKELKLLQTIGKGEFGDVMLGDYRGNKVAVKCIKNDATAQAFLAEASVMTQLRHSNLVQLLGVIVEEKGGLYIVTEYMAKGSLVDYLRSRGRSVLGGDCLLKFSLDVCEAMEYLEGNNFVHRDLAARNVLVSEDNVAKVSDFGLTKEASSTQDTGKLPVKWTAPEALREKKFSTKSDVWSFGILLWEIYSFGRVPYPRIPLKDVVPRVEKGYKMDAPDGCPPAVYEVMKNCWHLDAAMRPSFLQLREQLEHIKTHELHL

[13] = target: T7, Mitogen-activated protein kinase kinase kinase kinase 2 (Homo sapiens) (UniProt Q12851); experiment: Inhibition of MAP4K2 Lys1 labeling site in human A-375 cells at 0.5 uM by KiNativ Profiling analysis relative to control; assay type: cell-based
T7 sequence (whole entry): T1 sequence (Q12851 whole entry)

[14] = target: T8, Mitogen-activated protein kinase kinase kinase 7 (Homo sapiens) (UniProt O43318); experiment: Inhibition of TAK1 Lys2 labeling site in human A-375 cells at 0.5 uM by KiNativ Profiling analysis relative to control; assay type: cell-based
T8 sequence (whole entry): T2 sequence (O43318 whole entry)

Compound	IC50 [1] [µM]	IC50 [2] [µM]	IC50 (BaF3 [3]) [µM]	IC50 [4] [µM]	inhibition [5] [%]	inhibition [6] [%]	inhibition [7] [%]	IC50 (BaF3 [8]) [µM]	IC50 [9] [µM]	inhibition [10] [%]	inhibition (L929)	IC50 [11] [µM]	inhibition [12] [%]	inhibition [13] [%]	inhibition [14] [%]
CCN1CCN(Cc2ccc(NC(=O)c3ccc(OC)c(Oc4ncnc5[nH]ccc45)c3)cc2C(F)(F)F)CC1	0.296	0.292	–	–	–	–	–	–	–	–	–	–	–	–	–
CCN1CCN(Cc2ccc(NC(=O)c3cccc(/C=C/c4cnc5[nH]ccc5c4OC)c3)cc2C(F)(F)F)CC1	–	–	7.1	0.396	82	89.6	75.3	0.01	–	–	–	–	–	–	–
COc1c(CCc2cc(C(=O)Nc3cc(-n4cnc(C)c4)cc(C(F)(F)F)c3)ccc2C)cnc2[nH]ccc12	–	–	4.92	0.0982	80.4	92.2	95.6	0.01	0.00527	98.8	–	–	–	–	–
CCN1CCN(Cc2ccc(C(=O)Nc3cccc(CCc4cnc5[nH]ccc5c4OC)c3)cc2C(F)(F)F)CC1	–	–	> 10	0.179	> 80	90.3	78.4	0.016	0.555	95.9	–	–	–	–	–
CNC(=O)c1ccc(C)c(-n2c(C)cc(OCc3ccc(F)cc3F)c(Br)c2=O)c1	–	–	–	–	–	–	–	–	–	–	inactive	–	–	–	–
CCN1CCN(Cc2ccc(C(=O)Nc3ccc(C)c(Oc4ccnc5[nH]ccc45)c3)cc2C(F)(F)F)CC1	–	–	–	–	–	–	–	–	0.0195	88.4	inactive	–	–	–	–
COc1c(/C=C/c2cc(C(=O)Nc3cccc(C(C)(C)C#N)c3)ccc2C)cnc2[nH]ccc12	–	–	3.3	0.103	71.5	62.2	95.8	0.01	–	–	–	0.0251	75.7	–	–
CCN1CCN(Cc2ccc(NC(=O)c3cccc(CCc4cnc5[nH]ccc5c4OC)c3)cc2C(F)(F)F)CC1	–	–	> 10	0.301	83	66.4	78	0.387	–	–	–	–	–	–	–
COc1c(/C=C/c2cc(C(=O)Nc3ccc(CN4CCC(N(C)C)C4)c(C(F)(F)F)c3)ccc2C)cnc2[nH]ccc12 (stereo not given)	–	–	5.47	–	47.5	66.6	–	0.01	0.14	85	–	0.025	75.6	–	–
CCN1CCN(Cc2ccc(NC(=O)c3ccc(C)c(OCc4cnc5[nH]ccc5c4OC)c3)cc2C(F)(F)F)CC1	0.0494	0.15	8.28	–	> 80	96	–	0.039	0.659	97.3	–	0.059	84	89.4	59.6
CCN1CCN(Cc2ccc(NC(=O)c3cccc(Oc4ccnc5[nH]ccc45)c3)cc2C(F)(F)F)CC1	0.0238	0.119	7.44	–	–	> 96	–	0.01	0.0359	85.8	–	–	–	> 80	75.6
CCN1CCN(Cc2ccc(NC(=O)c3ccc(C)c(Oc4ccnc(C(=O)NC)c4)c3)cc2C(F)(F)F)CC1	–	–	–	0.447	–	–	82.7	–	0.0696	93.1	–	–	–	–	–
Cc1ccc(C(=O)Nc2cc(N3CCN(C)CC3)cc(C(F)(F)F)c2)cc1Oc1ncnc2[nH]ccc12	0.177	0.465	–	–	–	–	–	–	–	–	–	–	–	73.6	29.3
CCN1CCN(c2ccc(NC(=O)c3ccc(C)c(CCc4cnc5[nH]ccc5c4OC)c3)cc2C(F)(F)F)CC1	–	–	9.74	–	75.2	80.7	–	0.181	–	–	–	–	–	–	–
C[S+]([O-])c1ccc(-c2nc(-c3ccc(F)cc3)c(-c3ccncc3)[nH]2)cc1 (stereo not given)	–	–	–	–	–	–	–	–	–	–	inactive	–	–	–	–
CCN1CCN(Cc2ccc(NC(=O)c3ccc(C)c(Oc4ccnc(NC)n4)c3)cc2C(F)(F)F)CC1	0.0265	0.165	> 10	0.546	–	74.6	89.6	0.085	0.0458	95.4	–	–	–	> 85	77.7
CCN1CCN(Cc2ccc(NC(=O)c3ccc(C)c(/C=C/c4cnc5[nH]ccc5c4OC)c3)cc2)CC1	–	–	7.71	–	> 80	96.3	–	0.01	–	–	–	–	–	–	–
Cc1cn(-c2cc(NC(=O)c3ccc(C)c(Oc4ccnc5[nH]ccc45)c3)cc(C(F)(F)F)c2)cn1	0.0301	4.49	–	–	–	–	–	–	–	–	inactive	–	–	72	-1.5
COc1c(/C=C/c2cc(C(=O)Nc3ccc(OC4CCN(C)CC4)c(C(F)(F)F)c3)ccc2C)cnc2[nH]ccc12	–	–	7.57	–	> 85	94.5	–	0.01	0.0636	90.5	–	–	–	–	–
